Assay results from PubChem BioAssay AID463192 (Sanford-Burnham Center for Chemical Genomics, 2010).
Active and inactive are the calls of the source.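 The calls were made as follows: active = membrane recruitment of a green fluorescent kinase sensor scored by eye at 30% or more; inactive = the rest.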

Target: G-protein coupled receptor 55 (Homo sapiens) (UniProt Q9Y2T6)
Assay: agonist-driven PKCbII translocation via GPR55 – imaging, HEK293, PKCbII-GFP, SAR follow-up (AID 463192)
Details: HEK293 GPR55, PKCbII-GFP membrane recruitment imaging
How it was run: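 Assay system: HEK293 cells transiently expressing wild-type human GPR55 and PKC βII-GFP biosensor / Buffer or medium: serum-free MEM / Compound dosing: four-point compound series, 10 nM to 10 µM final, duplicate / Timing: 15 min compound exposure at 37 °C / Detection: fluorescence microscopy of fixed cells, scored by eye / Replicates: duplicate wells per compound dose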

G-protein coupled receptor 55 (Homo sapiens), sequence (Q9Y2T6 whole entry, looked up): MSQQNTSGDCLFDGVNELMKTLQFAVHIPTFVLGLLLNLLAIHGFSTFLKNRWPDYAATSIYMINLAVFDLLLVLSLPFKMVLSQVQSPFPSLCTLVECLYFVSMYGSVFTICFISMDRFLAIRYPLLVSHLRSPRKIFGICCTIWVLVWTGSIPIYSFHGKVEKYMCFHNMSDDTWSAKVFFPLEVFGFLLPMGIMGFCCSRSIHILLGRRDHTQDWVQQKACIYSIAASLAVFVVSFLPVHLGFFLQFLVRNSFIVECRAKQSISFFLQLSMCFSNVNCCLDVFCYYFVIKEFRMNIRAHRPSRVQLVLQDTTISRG

Compound	outcome
COc1ccccc1/C=C/C(=O)NC(=S)Nc1ccc(S(=O)(=O)N(C)c2ccccc2)cc1	active; +++
COc1ccc2cc(C)c3nnc(SCC(=O)Nc4nc(-c5ccc(F)cc5)cs4)n3c2c1	active; +++
Cc1cccc(N2CCN(C(=O)c3cc(S(=O)(=O)N(C)C)ccc3N3CCCC3)CC2)c1C	active; +++
Cc1occc1C(=O)Nc1ccc(OCc2ccccc2)cc1	active; +++
COc1ccc(-c2csc(NC(=O)CSc3nnc4c(C)cc5ccccc5n34)n2)cc1	active; +++
CC(C)Oc1ccc(S(=O)(=O)N2CCOCC2)cc1NC(=O)c1ccc(N2CCCC2=O)cc1	active; +++
CN(C)S(=O)(=O)c1ccc(N2CCCC2)c(C(=O)N2CCN(c3ccc([N+](=O)[O-])cc3)CC2)c1	active; +++
COc1ccc(S(=O)(=O)N2CCOCC2)cc1NC(=O)c1cc2c(s1)CCCC2	active; +++
CCCN(CCC)Cc1c(C(=O)NN=Cc2c[nH]c3ccccc23)nnn1-c1nonc1N	active; +++
